Source: ChEMBL document CHEMBL5303300, “EUbOPEN Chemogenomics Library - Multiplex” (2023)
Values joined by “and” are separate entries in the source; they are usually repeats but may differ in a detail not shown here. Equal entries are not always repeated.

Tests used:
Format in all cases: toxicity, cell-based
U2OS = experiment: Multiplex assay against U2OS; conditions: human, 10 µM, compound concentration 10 uM, number of replicates 2
Procedure, shortened: (§1)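 Hoechst33342, BioTracker Green Microtubule Cytoskeleton Dye, MitoTracker Red and Annexin V Alexa Fluor 680 were added to live cells at seeding, and imaging on a CQ1 microscope at 37°C and 5% CO2 followed compound addition. Gating by CellPathfinder machine learning separated cells into Hoechst high-intensity objects or normal cells, then normal cells into healthy, pyknosed or fragmented nuclei, then pyknosed cells into mitotic or apoptotic. Per cents of healthy-nucleus cells are reported for the tubulin, mitochondrial-mass and membrane-permeability phenotypes.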

Fibroblast = experiment: Multiplex assay against human fibroblast; conditions: 10 µM, compound concentration 10 uM, number of replicates 2; procedure, shortened: as §1
HEK-293T = experiment: Multiplex assay against HEK293T; conditions: human, 10 µM, compound concentration 10 uM, number of replicates 2; procedure, shortened: as §1

C[C@@H]1CC[C@@]2(OC1)O[C@H]1[C@@H](O)[C@H]3[C@@H]4CC[C@H]5C[C@@H](O[C@@H]6O[C@H](CO)[C@H](O[C@@H]7O[C@H](CO)C(O)[C@H](O[C@@H]8OC[C@@H](O)[C@H](O)[C@H]8O)[C@H]7O[C@@H]7O[C@H](CO)[C@H](O)[C@H](O[C@@H]8O[C@H](CO)[C@@H](O)[C@H](O)[C@H]8O)[C@H]7O)[C@H](O)[C@H]6O)[C@H](O)C[C@]5(C)[C@H]4CC[C@]3(C)[C@H]1[C@@H]2C (stereo partly drawn) [DIGITONIN]
Population Apoptotic (%) (U2OS; 12 h): 65% [middle of 4 runs] | Population Healthy Nuclei (%) (U2OS; 12 h): 67% and 87% and 86% and 88% | Population Hoechst High Intensity Objects (%) (U2OS; 12 h): 0% | Population Membrane Permeable-Phenotype (%) (U2OS; 12 h): 0% and 7% and 1% and 3% | Population Mitochondria Different-Phenotype (%) (U2OS; 12 h): 0% and 3% | Population Normal (%) (U2OS; 12 h): 100% | Population Pyknosed Nuclei (%) (U2OS; 12 h): 5% and 3% and 9% | Population Tubulin-Different-Phenotype (%) (U2OS; 12 h): 72% and 92% and 85% and 94% | Population Apoptotic (%) (U2OS; 24 h): 58% [middle of 4 runs] | Population Healthy Nuclei (%) (U2OS; 24 h): 67% and 83% and 85% and 86% | Population Hoechst High Intensity Objects (%) (U2OS; 24 h): 0% | Population Membrane Permeable-Phenotype (%) (U2OS; 24 h): 0% and 2% and 1% | Population Mitochondria Different-Phenotype (%) (U2OS; 24 h): 0% and 2% | Population Normal (%) (U2OS; 24 h): 100% | Population Pyknosed Nuclei (%) (U2OS; 24 h): 13% and 12% and 9% | Population Tubulin-Different-Phenotype (%) (U2OS; 24 h): 65% and 97% and 90% and 96% | Population Apoptotic (%) (U2OS; 48 h): 70% and 100% and 62% and 51% | Population Healthy Nuclei (%) (U2OS; 48 h): 68% and 75% and 92% and 91% | Population Hoechst High Intensity Objects (%) (U2OS; 48 h): 1% and 0% | Population Membrane Permeable-Phenotype (%) (U2OS; 48 h): 3% and 1% and 0% | Population Mitochondria Different-Phenotype (%) (U2OS; 48 h): 5% and 1% and 0% | Population Normal (%) (U2OS; 48 h): 98% and 100% and 99% | Population Pyknosed Nuclei (%) (U2OS; 48 h): 13% and 7% and 6% and 5% | Population Tubulin-Different-Phenotype (%) (U2OS; 48 h): 84% and 100% and 92% and 97% | Population Apoptotic (%) (Fibroblast; 12 h): 44% and 47% and 48% and 42% | Population Fragmented Nuclei (%) (Fibroblast; 12 h): 9% and 12% and 13% and 8% | Population Healthy Nuclei (%) (Fibroblast; 12 h): 76% and 61% and 68% and 72% | Population Hoechst High Intensity Objects (%) (Fibroblast; 12 h): 0% | Population Membrane Permeable-Phenotype (%) (Fibroblast; 12 h): 6% and 4% and 1% | Population Mitochondria Different-Phenotype (%) (Fibroblast; 12 h): 0% and 1% and 2% | Population Mitotic Cells (%) (Fibroblast; 12 h): 56% and 52% and 51% and 57% | Population Normal (%) (Fibroblast; 12 h): 100% | Population Pyknosed Nuclei (%) (Fibroblast; 12 h): 13% and 26% and 18% and 19% | Population Tubulin-Different-Phenotype (%) (Fibroblast; 12 h): 10% and 4% and 8% and 6% | Total Cell Count (Fibroblast; 12 h): 181 and 157 and 188 and 182 | Population Apoptotic (%) (Fibroblast; 24 h): 55% and 53% and 47% and 66% | Population Fragmented Nuclei (%) (Fibroblast; 24 h): 11% and 12% | Population Healthy Nuclei (%) (Fibroblast; 24 h): 77% and 55% and 71% and 69% | Population Hoechst High Intensity Objects (%) (Fibroblast; 24 h): 0% and 1% | Population Membrane Permeable-Phenotype (%) (Fibroblast; 24 h): 6% and 2% | Population Mitochondria Different-Phenotype (%) (Fibroblast; 24 h): 0% and 1% and 3% | Population Mitotic Cells (%) (Fibroblast; 24 h): 45% and 46% and 52% and 33% | Population Normal (%) (Fibroblast; 24 h): 100% and 98% | Population Pyknosed Nuclei (%) (Fibroblast; 24 h): 11% and 32% and 17% | Population Tubulin-Different-Phenotype (%) (Fibroblast; 24 h): 11% and 3% and 7% and 12% | Total Cell Count (Fibroblast; 24 h): 171 and 168 and 198 and 188 | Population Apoptotic (%) (Fibroblast; 48 h): 90% and 64% and 75% and 60% | Population Fragmented Nuclei (%) (Fibroblast; 48 h): 12% and 14% and 15% | Population Healthy Nuclei (%) (Fibroblast; 48 h): 81% and 64% and 68% | Population Hoechst High Intensity Objects (%) (Fibroblast; 48 h): 0% | Population Membrane Permeable-Phenotype (%) (Fibroblast; 48 h): 5% and 1% and 7% | Population Mitochondria Different-Phenotype (%) (Fibroblast; 48 h): 0% and 1% | Population Normal (%) (Fibroblast; 48 h): 100% and 99% | Population Tubulin-Different-Phenotype (%) (Fibroblast; 48 h): 6% and 5% | Total Cell Count (Fibroblast; 48 h): 169 and 162 and 205 and 188 | Population Apoptotic (%) (HEK-293T; 12 h): 61% and 33% and 40% and 57% | Population Fragmented Nuclei (%) (HEK-293T; 12 h): 7% and 2% and 3% and 6% | Population Healthy Nuclei (%) (HEK-293T; 12 h): 79% and 88% and 83% and 81% | Population Hoechst High Intensity Objects (%) (HEK-293T; 12 h): 10% and 5% and 4% and 8% | Population Membrane Permeable-Phenotype (%) (HEK-293T; 12 h): 1% and 3% | Population Mitochondria Different-Phenotype (%) (HEK-293T; 12 h): 14% and 13% and 16% and 17% | Population Mitotic Cells (%) (HEK-293T; 12 h): 38% and 66% and 59% and 42% | Population Normal (%) (HEK-293T; 12 h): 89% and 94% and 95% and 91% | Population Pyknosed Nuclei (%) (HEK-293T; 12 h): 13% and 8% and 12% and 11% | Population Tubulin-Different-Phenotype (%) (HEK-293T; 12 h): 50% and 43% and 44% and 49% | Total Cell Count (HEK-293T; 12 h): 558 and 637 and 534 and 641 | Population Apoptotic (%) (HEK-293T; 24 h): 44% [middle of 4 runs] | Population Fragmented Nuclei (%) (HEK-293T; 24 h): 5% and 8% and 2% and 10% | Population Healthy Nuclei (%) (HEK-293T; 24 h): 86% and 81% and 90% | Population Hoechst High Intensity Objects (%) (HEK-293T; 24 h): 7% and 9% and 6% and 8% | Population Membrane Permeable-Phenotype (%) (HEK-293T; 24 h): 3% and 2% | Population Mitochondria Different-Phenotype (%) (HEK-293T; 24 h): 4% and 2% and 7% and 3% | Population Mitotic Cells (%) (HEK-293T; 24 h): 67% and 34% and 68% and 55% | Population Normal (%) (HEK-293T; 24 h): 92% and 90% and 93% and 91% | Population Pyknosed Nuclei (%) (HEK-293T; 24 h): 8% and 9% and 6% | Population Tubulin-Different-Phenotype (%) (HEK-293T; 24 h): 26% and 22% and 28% and 17% | Total Cell Count (HEK-293T; 24 h): 1037 and 963 and 742 and 1134 | Population Apoptotic (%) (HEK-293T; 48 h): 13% and 14% and 23% and 21% | Population Fragmented Nuclei (%) (HEK-293T; 48 h): 13% and 15% and 10% and 17% | Population Healthy Nuclei (%) (HEK-293T; 48 h): 83% and 79% and 85% and 80% | Population Hoechst High Intensity Objects (%) (HEK-293T; 48 h): 10% and 9% and 11% | Population Membrane Permeable-Phenotype (%) (HEK-293T; 48 h): 5% and 3% and 2% | Population Mitochondria Different-Phenotype (%) (HEK-293T; 48 h): 0% | Population Mitotic Cells (%) (HEK-293T; 48 h): 86% and 85% and 76% and 78% | Population Normal (%) (HEK-293T; 48 h): 89% and 90% and 88% | Population Pyknosed Nuclei (%) (HEK-293T; 48 h): 3% and 4% and 2% | Population Tubulin-Different-Phenotype (%) (HEK-293T; 48 h): 13% and 5% and 14% and 6% | Total Cell Count (HEK-293T; 48 h): 2746 and 2725 and 1654 and 2990
